pKi: −log10 of the molar value.

In general, inhibition refers to the relative decrease from the control value, in per cent. As a reminder, the pKi is −log10 of the Ki, conventionally taken in molar units. The Ki is a dissociation constant, usually derived from enzyme kinetics or from competition with a known ligand.

Data set [1] has as its target T1, D(4) dopamine receptor (Homo sapiens) (UniProt P21917).
T1 sequence (whole entry): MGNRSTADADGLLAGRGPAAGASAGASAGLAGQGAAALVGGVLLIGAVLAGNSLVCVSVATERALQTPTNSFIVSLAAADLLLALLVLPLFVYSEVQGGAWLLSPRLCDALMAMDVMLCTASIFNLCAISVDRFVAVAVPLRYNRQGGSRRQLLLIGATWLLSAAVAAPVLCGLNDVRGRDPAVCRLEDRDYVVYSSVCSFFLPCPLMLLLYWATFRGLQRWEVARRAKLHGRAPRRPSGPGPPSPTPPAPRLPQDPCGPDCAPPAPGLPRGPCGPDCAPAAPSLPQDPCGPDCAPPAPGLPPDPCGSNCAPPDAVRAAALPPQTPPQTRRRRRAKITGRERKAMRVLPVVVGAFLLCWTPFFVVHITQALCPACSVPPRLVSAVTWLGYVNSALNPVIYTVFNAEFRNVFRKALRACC
The experiment in a line: Compound at 1 uM was tested for the inhibition of radioligand [3H]spiperone binding to recombinant human Dopamine receptor D4. In a few lines: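 Recombinant human D4.7 in CHO cell membranes; [3H]spiperone for 120 min at 25 °C, pH 7.4 Tris-HCl/NaCl/EDTA; haloperidol (10 μM) for nonspecific binding. Compound at 1 μM, percent inhibition determined in duplicate; filtration, scintillation counting.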

Data set [2] addresses Alpha-2A adrenergic receptor (Homo sapiens, UniProt P08913). The data set can be described thus: Binding affinity towards recombinant human alpha-2A adrenergic receptor was determined using [3H]MK-912 as radioligand. In a few lines:
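Membranes from CHO cells expressing recombinant human α2a receptor; competition with [3H]MK912, 60 min at 25 °C, in 50 mM Tris-HCl/150 mM NaCl/5 mM EDTA pH 7.4. Nonspecific binding defined with 10 μM WB4101. Filtration, washing, scintillation counting. IC50 by nonlinear regression, Ki via Cheng–Prusoff; mean ± SEM of three independent experiments.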

The target of data set [3] is Serotonin 1 (5-HT1) receptor (Rattus norvegicus, UniProt P28564+P30940+P19327+P28565). The data set can be described thus: Binding affinity towards 5-hydroxytryptamine 1 receptor was determined in rat cerebral cortex using [3H]5-HT as radioligand. Format: tissue-based. In a few lines: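 Rat cerebral cortex membranes incubated with [3H]5-HT for 10 min at 37 °C in 50 mM Tris-HCl, 150 mM NaCl, 5 mM EDTA, pH 7.4. Nonspecific binding defined with 10 μM 5-HT. Filtration, then liquid scintillation counting. Ki derived from IC50 by Cheng–Prusoff; mean of three independent experiments.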

Data set [4] concerns the target Dihydropyridine-sensitive L-type Ca2+ channel (Rattus norvegicus, UniProt P22002+P27732+Q02485). The experiment in a line: Inhibition of [3H]nitrendipine binding to Dihydropyridine-sensitive L-type [Ca2+] channel in rat cerebral cortex at 10 uM. The data set is classed as tissue-based. Conditions: probe [3H]nitrendipine. The gist of the method:
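Rat cerebral cortex membranes as source of dihydropyridine-sensitive L-type Ca2+ channels; [3H]nitrendipine, 25 °C for 90 min, pH 7.4 Tris-HCl/NaCl/EDTA; 1 μM nifedipine for nonspecific binding. Percent inhibition at the single compound concentration given in each line; filtration, scintillation counting.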

In data set [5] the target is Voltage-gated L-type calcium channel (Rattus norvegicus, UniProt P22002+Q02485+P27732). The data set can be described thus: Inhibition of [3H]nitrendipine binding to phenylalkylamine-sensitive [Ca2+] L-type channels in rat cerebral cortex. The data set is classed as tissue-based.

Sequence of Alpha-2A adrenergic receptor (P08913 whole entry): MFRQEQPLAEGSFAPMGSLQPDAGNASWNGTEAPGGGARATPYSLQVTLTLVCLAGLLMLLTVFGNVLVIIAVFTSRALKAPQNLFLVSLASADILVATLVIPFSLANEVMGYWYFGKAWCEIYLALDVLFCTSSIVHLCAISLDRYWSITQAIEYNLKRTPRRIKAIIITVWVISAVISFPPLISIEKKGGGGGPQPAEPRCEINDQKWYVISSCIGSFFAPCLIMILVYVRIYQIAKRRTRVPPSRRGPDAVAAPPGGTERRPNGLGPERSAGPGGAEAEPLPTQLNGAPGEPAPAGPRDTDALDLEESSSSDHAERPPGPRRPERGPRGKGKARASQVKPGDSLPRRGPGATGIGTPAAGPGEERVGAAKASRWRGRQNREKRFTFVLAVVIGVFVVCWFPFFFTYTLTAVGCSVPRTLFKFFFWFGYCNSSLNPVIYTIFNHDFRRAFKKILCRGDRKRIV

Regarding `Cc1ccc(N2C(=O)c3ccc(C(=O)NC[C@H](O)CN4CCN(c5ccccc5OC(C)C)CC4)cc3C2=O)cc1`, in data set [1], the inhibition came to 50%.

Turning to `CCOc1ccccc1OCCN[C@H](C)Cc1ccc(OC)c(S(N)(=O)=O)c1` [TAMSULOSIN], the pKi in data set [2] was 7.20. This molecule showed a Ki in data set [3] of 0.944 µM.

In the case of `CC(C)Oc1ccccc1N1CCN(C[C@@H](O)CNC(=O)c2ccc3c(c2)C(=O)N(c2ccc(N(C)C)cc2)C3=O)CC1`, the inhibition at 10 µM in data set [4] is 53%. Also, the Ki in data set [5] came out at 0.76 µM.
